Measured values as given in ChEMBL document CHEMBL2311288, “Discovery of liver-targeted inhibitors of stearoyl-CoA desaturase (SCD1)” (Bioorg Med Chem Lett, 2013).

Columns and labels:
Mus musculus [1] = experiment: Toxicity in CD-1 mouse assessed as effect on food consumption up to 300 mg/kg, po; type: organism-based; parameters: dose 300 mg/kg, route oral; conditions: in vivo
Mus musculus [2] = experiment: Toxicity in CD-1 mouse assessed as tubular atrophy of the testes up to 300 mg/kg, po; type: organism-based, Testis; parameters: dose 300 mg/kg, route oral; conditions: in vivo
[3] = AUC (0 to 24 hrs) in CD-1 mouse at 100 mg/kg, po; type: ADME, organism-based; parameters: time < 24 hr, dose 100 mg/kg, route oral; conditions: plasma
Procedure, shortened: (§1)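 Male CD-1 mice received single daily oral gavage doses of 30, 100 or 300 mg/kg for 2 weeks. Plasma drug levels were determined on Day 13, and exposure was expressed as AUC(0–24 h).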

Mus musculus [4] = experiment: Toxicity in CD-1 mouse assessed as eyelid atrophy of sebaceous gland up to 300 mg/kg, po; type: organism-based; parameters: dose 300 mg/kg, route oral; conditions: in vivo
Mus musculus [5] = experiment: Toxicity in CD-1 mouse assessed as eyes (corneal degeneration, inflammation) up to 300 mg/kg, po; type: organism-based, Cornea; parameters: dose 300 mg/kg, route oral; conditions: in vivo
Mus musculus [6] = experiment: Toxicity in CD-1 mouse assessed as skin atrophy of sebaceous gland up to 300 mg/kg, po; type: organism-based; parameters: dose 300 mg/kg, route oral; conditions: in vivo
Mus musculus [7] = experiment: Toxicity in mouse assessed as abnormalities in skin at 30 mg/kg; type: organism-based; parameters: dose 30 mg/kg; conditions: in vivo
[8] = Ratio of drug level in liver to plasma of rat at 10 mg/kg measured after 6 hrs; type: ADME, organism-based; parameters: dose 10 mg/kg
Procedure, shortened: (§2)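 Rats were given a single 10 mg/kg dose. Plasma exposure (AUC, Cmax) was determined, and drug concentrations in plasma, brain and liver were measured at 6 h post-dose. The liver/plasma ratio was taken from the 6 h levels.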

Mus musculus [9] = experiment: Toxicity in CD-1 mouse assessed as decrease in absolute peri-renal fat weight at 100 to 300 mg/kg, po relative to control; type: organism-based; parameters: dose 100-300 mg/kg, route oral; conditions: in vivo
Rattus norvegicus = experiment: AUC in rat at 10 mg/kg; type: ADME, organism-based, Plasma; parameters: dose 10 mg/kg; conditions: in vivo; procedure, shortened: as §2
Mus musculus [10] = experiment: Toxicity in CD-1 mouse assessed as relative liver weight at 100 mg/kg, po; type: organism-based; parameters: dose 100 mg/kg, route oral; conditions: in vivo
[11] = Plasma concentration in rat at 10 mg/kg measured after 6 hrs; type: ADME, organism-based; parameters: dose 10 mg/kg; procedure, shortened: as §2
Mus musculus [12] = experiment: Toxicity in CD-1 mouse assessed as meibomian gland (atrophy, squamous metaplasia) up to 300 mg/kg, po; type: organism-based; parameters: dose 300 mg/kg, route oral; conditions: in vivo
[13] = Drug level in liver in rat at 10 mg/kg measured after 6 hrs; type: ADME, organism-based; parameters: dose 10 mg/kg; conditions: read-out: Drug uptake; procedure, shortened: as §2
Acyl-CoA desaturase 1 = biological target: T1, Acyl-CoA desaturase 1 (Rattus norvegicus, UniProt P07308); experiment: Inhibition of rat SCD1 by rat microsomal assay
T1 sequence (P07308 whole entry): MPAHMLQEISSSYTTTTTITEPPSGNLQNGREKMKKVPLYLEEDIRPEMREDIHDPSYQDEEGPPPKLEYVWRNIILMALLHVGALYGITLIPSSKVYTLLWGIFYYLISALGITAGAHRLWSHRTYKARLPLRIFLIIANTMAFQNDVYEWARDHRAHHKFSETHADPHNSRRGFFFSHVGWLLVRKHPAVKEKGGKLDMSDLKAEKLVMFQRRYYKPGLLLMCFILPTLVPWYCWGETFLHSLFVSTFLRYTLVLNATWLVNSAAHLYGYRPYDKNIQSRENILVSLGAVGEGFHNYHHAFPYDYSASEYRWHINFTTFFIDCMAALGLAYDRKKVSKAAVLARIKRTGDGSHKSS
Procedure, shortened: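 Microsomal desaturase activity was measured in 100 mM Tris HCl pH 7.3 with 2 mM NADH and [9,10-3H]stearoyl-CoA for 15 min at room temperature. The reaction was stopped on ice with trichloroacetic acid, then passed through activated charcoal, and tritium in the filtrate was counted. Compounds were tested in 2% DMSO final. Percent inhibition = (total−sample)/(total−blank)×100, with the blank set by 10⁻⁴ M of a standard inhibitor.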

Mus musculus [14] = experiment: Toxicity in CD-1 mouse assessed as effect on body weight up to 300 mg/kg, po; type: organism-based; parameters: dose 300 mg/kg, route oral; conditions: in vivo
Mus musculus [15] = experiment: Toxicity in CD-1 mouse assessed as relative liver weight at 300 mg/kg, po; type: organism-based; parameters: dose 300 mg/kg, route oral; conditions: in vivo
[16] = Plasma concentration in AKR/J mouse at 10 mg/kg measured after 4 hrs; type: ADME, organism-based; parameters: dose 10 mg/kg
Procedure, shortened: (§3)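 Male AKR/J mice, 7 weeks old (n = 10/group) and fed a 10% kcal low-fat diet, were given oral doses of 1, 3, 10 or 30 mg/kg. Plasma was collected 4 h after dosing, and drug concentration in that plasma was measured.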

Mus musculus [17] = experiment: Toxicity in CD-1 mouse assessed as absolute liver weight at 300 mg/kg, po; type: organism-based; parameters: dose 300 mg/kg, route oral; conditions: in vivo
Mus musculus [18] = experiment: Toxicity in mouse assessed as abnormalities in eyes at 30 mg/kg; type: organism-based; parameters: dose 30 mg/kg; conditions: in vivo
[19] = Plasma concentration in AKR/J mouse at 30 mg/kg measured after 4 hrs; type: ADME, organism-based; parameters: dose 30 mg/kg; procedure, shortened: as §3
Mus musculus [20] = experiment: Toxicity in CD-1 mouse assessed as absolute liver weight at 100 mg/kg, po; type: organism-based; parameters: dose 100 mg/kg, route oral; conditions: in vivo
[21] = Plasma concentration in AKR/J mouse at 3 mg/kg measured after 4 hrs; type: ADME, organism-based; parameters: dose 3 mg/kg; procedure, shortened: as §3
[22] = Cmax in rat at 10 mg/kg; type: ADME, organism-based; parameters: dose 10 mg/kg; conditions: in vivo; procedure, shortened: as §2
[23] = Plasma concentration in AKR/J mouse at 1 mg/kg measured after 4 hrs; type: ADME, organism-based; parameters: dose 1 mg/kg; procedure, shortened: as §3
Mus musculus [24] = experiment: Toxicity in CD-1 mouse assessed as atrophy of the harderian and meibomian glands up to 300 mg/kg, po; type: organism-based; parameters: dose 300 mg/kg, route oral; conditions: in vivo
Mus musculus [25] = experiment: Toxicity in CD-1 mouse assessed as minimal Leydig cell hyperplasia of the testes at 300 mg/kg, po; type: organism-based, Testis; parameters: dose 300 mg/kg, route oral; conditions: in vivo
[26] = AUC (0 to 24 hrs) in CD-1 mouse at 300 mg/kg, po; type: ADME, organism-based; parameters: time < 24 hr, dose 300 mg/kg, route oral; conditions: plasma; procedure, shortened: as §1
[27] = AUC (0 to 24 hrs) in CD-1 mouse at 30 mg/kg, po; type: ADME, organism-based; parameters: time < 24 hr, dose 30 mg/kg, route oral; conditions: plasma; procedure, shortened: as §1
Mus musculus [28] = experiment: Toxicity in CD-1 mouse assessed as inhibition of fatty acid metabolism measured as lesions in eyes and skin at 30 to 300 mg/kg, po for 2 weeks; type: organism-based; parameters: dose 30-300 mg/kg, route oral; conditions: in vivo, 336 h
Mus musculus [29] = experiment: Toxicity in CD-1 mouse assessed as decrease in relative peri-renal fat weight at 100 to 300 mg/kg, po relative to control; type: organism-based; parameters: dose 100-300 mg/kg, route oral; conditions: in vivo

With `O=C(O)c1cnc(N2CCC3(CC2)CCN(Cc2cccc(C(F)(F)F)c2)c2ccccc2O3)s1` the Activity (Mus musculus [1]) was “Non-toxic”, the Activity (Mus musculus [2]) was “Toxic” and the AUC(0-t) at 24 h [3] was 565 µM·h. For the same compound, the Activity (Mus musculus [4]) was “Toxic”, the Activity (Mus musculus [5]) was “Toxic” and the Activity (Mus musculus [6]) was “Toxic”. For the same compound, the Activity (Mus musculus [7]) was “Non-toxic”, the Kp at 6 h [8] was 56 and the Activity (Mus musculus [9]) was “Toxic”. It also gave an AUC (Rattus norvegicus) of 2308 ng·h/g, an Activity (Mus musculus [10]) of 20% and a concentration at 6 h [11] of 345 ng/g. For the same compound, the Activity (Mus musculus [12]) was “Toxic”, the concentration at 6 h [13] was 19200 ng/g and the IC50 (Acyl-CoA desaturase 1) was 8 nM. For the same compound, the Activity (Mus musculus [14]) was “Non-toxic”, the Activity (Mus musculus [15]) was 33% and the concentration at 4 h [16] was 135 ng/mL. The Activity (Mus musculus [17]) was 29%, the Activity (Mus musculus [18]) was “Non-toxic” and the concentration at 4 h [19] was 1740 ng/mL. It also gave an Activity (Mus musculus [20]) of 19%, a concentration at 4 h [21] of 45 ng/mL and a Cmax [22] of 495 ng/g. For the same compound, the concentration at 4 h [23] was 0.64 ng/mL, the Activity (Mus musculus [24]) was “Toxic” and the Activity (Mus musculus [25]) was “Toxic”. For the same compound, the AUC(0-t) at 24 h [26] was 1520 µM·h, the AUC(0-t) at 24 h [27] was 114 µM·h and the Activity (Mus musculus [28]) was “Toxic”. The Activity (Mus musculus [29]) was “Toxic”.
